In ChEMBL document CHEMBL1765064, “Discovery of potent and selective inhibitors of ataxia telangiectasia mutated and Rad3 related (ATR) protein kinase as potential anticancer agents” (J Med Chem, 2011):
pIC50, pKi: −log10 of the molar value.

Assays:
[1] = molecular target: Serine-protein kinase ATM (Homo sapiens, UniProt Q13315); experiment: Inhibition of full length recombinant ATM after 24 hrs by radiometric phosphate incorporation assay
[2] = molecular target: T1, Serine/threonine-protein kinase ATR (Homo sapiens, UniProt Q13535); experiment: Inhibition of full length recombinant ATR after 24 hrs by radiometric phosphate incorporation assay
Procedure, shortened: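 Radiometric [γ-33P]ATP incorporation into target peptide. Full-length ATR and ATM were made in-house; DNA-PK was purchased. Kinase, buffer and peptide were premixed, then compound was added in DMSO (7% final DMSO). Reactions started with ATP at 25 °C and were stopped with phosphoric acid (100 mM final) plus ATP (0.66 μM final). Peptide was captured on phosphocellulose, washed, and scintillation-counted.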

Cytochrome P450 3A4 = Cytochrome P450 3A4 (Homo sapiens, UniProt P08684); experiment: Inhibition of CYP3A4; assay type: ADME
[3] = molecular target: DNA-dependent protein kinase catalytic subunit (Homo sapiens, UniProt P78527); experiment: Inhibition of DNAPK after 2 hrs by radiometric phosphate incorporation assay
[4] = molecular target: T1, Serine/threonine-protein kinase ATR; experiment: Inhibition of ATR in human HT-29 cells assessed as hydroxyurea-induced phosphorylation of H2AX by immunofluorescence microscopy; assay type: cell-based
[5] = Permeability from basolateral to apical side of human Caco2 cells; assay type: ADME, cell-based; conditions: Caco-2, read-out: permeability
[6] = Permeability from apical to basolateral side of human Caco2 cells; assay type: ADME, cell-based; conditions: Caco-2, read-out: permeability
HFL1 [7] = experiment: Cytotoxicity against human HFL1 cells at up to 20 uM after 96 hrs by MTS assay; assay type: cell-based; conditions: hfl1, 96 h
Procedure, shortened: (§1)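 Exponentially growing cells were plated and left to adhere overnight. Compounds were added at the indicated concentrations for 96 h. MTS reagent was then added, and absorbance at 490 nm was read 1 h later as a measure of cell density.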

HFL1 [8] = experiment: Potentiation of cisplatin-induced cytotoxicity against human HFL1 cells at 0.62 uM after 96 hrs by MTS assay; assay type: cell-based; conditions: hfl1, 96 h
Procedure, shortened: (§2)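 Exponentially growing cells (ATCC lines, kept per supplier) plated and left to adhere overnight, then given inhibitor at 0.62 μM combined with cisplatin at the indicated concentrations for 96 h. Cell density read by MTS reagent, absorbance at 490 nm 1 h after addition. Fold change in cisplatin potency taken as potentiation. Synergy judged by MacSynergy analysis.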

[9] = molecular target: T1, Serine/threonine-protein kinase ATR; experiment: Competitive inhibition of full length recombinant ATR Morrison equation analysis
Procedure, shortened: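 Mean IC50s were plotted against ATP concentration and fit to the tight-binding competitive-inhibition equation IC50 = Ki(1 + [ATP]/Km) + [E]/2 to obtain Ki.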

HCT-116 [10] = experiment: Potentiation of cisplatin-induced cytotoxicity against human HCT116 cells at 0.62 uM after 96 hrs by MTS assay; assay type: functional; procedure, shortened: as §2
HCT-116 [11] = experiment: Cytotoxicity against human HCT116 cells after 96 hrs by MTS assay; assay type: functional, cell-based; conditions: HCT-116, 96 h; procedure, shortened: as §1
[12] = molecular target: Serine/threonine-protein kinase mTOR (Homo sapiens, UniProt P42345); experiment: Inhibition of mTOR by radiometric phosphate incorporation assay

T1 sequence (Q13535 whole entry): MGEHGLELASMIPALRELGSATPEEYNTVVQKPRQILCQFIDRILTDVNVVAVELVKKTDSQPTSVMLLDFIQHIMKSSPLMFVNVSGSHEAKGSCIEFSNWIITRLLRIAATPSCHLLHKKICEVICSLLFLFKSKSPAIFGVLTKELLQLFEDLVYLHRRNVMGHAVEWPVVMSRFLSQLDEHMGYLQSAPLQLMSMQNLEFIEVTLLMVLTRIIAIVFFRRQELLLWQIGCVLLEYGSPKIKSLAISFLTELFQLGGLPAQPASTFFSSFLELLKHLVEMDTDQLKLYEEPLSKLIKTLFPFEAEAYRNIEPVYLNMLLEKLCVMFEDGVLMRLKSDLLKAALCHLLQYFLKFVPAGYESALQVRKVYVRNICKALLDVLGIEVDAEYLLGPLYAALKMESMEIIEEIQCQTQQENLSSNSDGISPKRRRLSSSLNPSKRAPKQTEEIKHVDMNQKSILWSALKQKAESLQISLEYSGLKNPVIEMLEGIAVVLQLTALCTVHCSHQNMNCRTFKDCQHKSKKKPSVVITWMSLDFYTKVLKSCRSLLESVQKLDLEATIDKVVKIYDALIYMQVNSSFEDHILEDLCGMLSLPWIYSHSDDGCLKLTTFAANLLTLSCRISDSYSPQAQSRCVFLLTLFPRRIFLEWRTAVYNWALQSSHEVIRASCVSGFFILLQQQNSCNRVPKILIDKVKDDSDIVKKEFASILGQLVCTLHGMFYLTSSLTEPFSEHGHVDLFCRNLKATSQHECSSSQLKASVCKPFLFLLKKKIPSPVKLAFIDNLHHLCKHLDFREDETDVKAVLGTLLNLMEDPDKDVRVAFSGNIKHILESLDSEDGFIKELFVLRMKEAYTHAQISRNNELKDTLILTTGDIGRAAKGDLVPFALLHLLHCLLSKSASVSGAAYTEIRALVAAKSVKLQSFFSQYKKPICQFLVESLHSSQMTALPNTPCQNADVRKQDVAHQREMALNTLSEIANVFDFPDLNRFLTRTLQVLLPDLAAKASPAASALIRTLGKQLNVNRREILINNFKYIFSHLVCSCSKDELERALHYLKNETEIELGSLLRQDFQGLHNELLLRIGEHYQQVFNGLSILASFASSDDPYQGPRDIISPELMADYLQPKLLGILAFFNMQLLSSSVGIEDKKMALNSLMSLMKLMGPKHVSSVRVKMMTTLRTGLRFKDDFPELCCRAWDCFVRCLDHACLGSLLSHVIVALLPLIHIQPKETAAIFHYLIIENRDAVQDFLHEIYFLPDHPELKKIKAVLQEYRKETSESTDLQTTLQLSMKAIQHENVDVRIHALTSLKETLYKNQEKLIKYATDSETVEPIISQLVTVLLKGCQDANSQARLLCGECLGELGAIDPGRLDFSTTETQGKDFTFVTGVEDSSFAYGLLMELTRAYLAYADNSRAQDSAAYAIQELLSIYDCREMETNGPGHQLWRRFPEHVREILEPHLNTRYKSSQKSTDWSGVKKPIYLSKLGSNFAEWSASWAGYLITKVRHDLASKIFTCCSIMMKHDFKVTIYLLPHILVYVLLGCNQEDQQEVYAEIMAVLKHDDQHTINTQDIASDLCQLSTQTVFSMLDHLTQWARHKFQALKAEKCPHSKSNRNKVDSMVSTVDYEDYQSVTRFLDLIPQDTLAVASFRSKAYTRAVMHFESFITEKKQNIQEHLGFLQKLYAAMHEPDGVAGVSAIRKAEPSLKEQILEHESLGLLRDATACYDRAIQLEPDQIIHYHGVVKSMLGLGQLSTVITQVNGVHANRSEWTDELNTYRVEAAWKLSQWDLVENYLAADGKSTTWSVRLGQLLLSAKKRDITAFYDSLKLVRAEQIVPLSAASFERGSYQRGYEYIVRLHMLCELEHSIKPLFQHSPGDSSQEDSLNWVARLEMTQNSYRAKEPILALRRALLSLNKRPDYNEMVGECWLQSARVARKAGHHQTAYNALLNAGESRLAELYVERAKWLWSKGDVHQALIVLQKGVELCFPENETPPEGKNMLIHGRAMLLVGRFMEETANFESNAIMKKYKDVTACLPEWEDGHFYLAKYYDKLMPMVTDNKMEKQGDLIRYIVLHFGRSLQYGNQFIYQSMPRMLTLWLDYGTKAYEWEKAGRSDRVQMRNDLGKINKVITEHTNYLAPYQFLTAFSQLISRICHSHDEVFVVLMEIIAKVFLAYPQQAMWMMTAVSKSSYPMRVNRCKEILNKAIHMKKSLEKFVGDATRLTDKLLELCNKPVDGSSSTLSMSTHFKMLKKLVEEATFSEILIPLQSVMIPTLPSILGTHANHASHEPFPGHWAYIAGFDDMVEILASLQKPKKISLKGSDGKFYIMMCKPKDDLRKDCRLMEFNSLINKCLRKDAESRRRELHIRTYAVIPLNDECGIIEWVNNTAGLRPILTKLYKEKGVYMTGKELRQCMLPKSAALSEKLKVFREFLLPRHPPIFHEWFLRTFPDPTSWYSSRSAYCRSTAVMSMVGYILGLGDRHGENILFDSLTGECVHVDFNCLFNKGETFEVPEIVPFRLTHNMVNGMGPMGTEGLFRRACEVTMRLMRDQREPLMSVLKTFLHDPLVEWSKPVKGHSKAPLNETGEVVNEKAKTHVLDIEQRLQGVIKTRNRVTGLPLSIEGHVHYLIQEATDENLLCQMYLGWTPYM
Chain of Cytochrome P450 3A4 (P08684 whole entry): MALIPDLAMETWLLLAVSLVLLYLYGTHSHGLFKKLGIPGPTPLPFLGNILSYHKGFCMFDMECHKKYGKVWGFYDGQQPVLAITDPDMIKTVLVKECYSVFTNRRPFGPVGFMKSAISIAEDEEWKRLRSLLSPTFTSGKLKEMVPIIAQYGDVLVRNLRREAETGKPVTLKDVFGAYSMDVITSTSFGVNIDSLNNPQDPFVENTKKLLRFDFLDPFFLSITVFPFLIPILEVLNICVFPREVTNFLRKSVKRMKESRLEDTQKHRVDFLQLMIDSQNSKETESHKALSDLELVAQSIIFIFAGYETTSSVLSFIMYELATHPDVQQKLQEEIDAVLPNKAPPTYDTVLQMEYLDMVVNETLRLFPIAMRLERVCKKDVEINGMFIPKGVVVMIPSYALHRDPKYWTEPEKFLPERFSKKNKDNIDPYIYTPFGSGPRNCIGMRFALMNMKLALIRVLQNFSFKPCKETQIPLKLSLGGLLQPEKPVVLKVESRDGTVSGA

Structure (SMILES)	pIC50 [1]	pIC50 [2]	pIC50 [3]	also measured
O=c1cc(N2CCOCC2)oc2c1ccc1ccccc12	< 4.00	< 4.00	–	–
Nc1ncc(-c2cccnc2)nc1C(=O)Nc1ccccc1	< 5.10	6.74	< 5.10	pIC50 (Cytochrome P450 3A4): 5.70
Nc1ncc(-c2ccccc2)nc1C(=O)Nc1ccccc1	< 5.10	6.21	< 5.10	pIC50 [4]: < 5.60; pIC50 (Cytochrome P450 3A4): < 4.00
Nc1nccnc1C(=O)Nc1ccccc1	< 5.10	5.15	< 5.10	–
Nc1ncc(Br)nc1C(=O)Nc1ccccc1	< 5.10	5.28	< 5.10	–
Nc1ncc(C2CCCCC2)nc1C(=O)Nc1ccccc1	< 5.10	5.52	< 5.10	–
Nc1ncc(C2=CCCCC2)nc1C(=O)Nc1ccccc1	< 5.10	5.68	< 5.10	–
Nc1ncc(-c2ccncc2)nc1C(=O)Nc1ccccc1	< 5.10	6.19	5.30	–
N#Cc1ccccc1-c1cnc(N)c(C(=O)Nc2ccccc2)n1	6.49	7.62	6.14	–
C[S+]([O-])c1ccccc1-c1cnc(N)c(C(=O)Nc2ccccc2)n1 (stereo not given)	5.52	6.89	5.70	–
CS(=O)(=O)c1ccccc1-c1cnc(N)c(C(=O)Nc2ccccc2)n1	< 5.10	5.89	< 5.10	–
Nc1ncc(-c2ccccc2O)nc1C(=O)Nc1ccccc1	< 5.10	5.62	< 5.10	–
COc1ccccc1-c1cnc(N)c(C(=O)Nc2ccccc2)n1	< 5.10	6.13	< 5.10	–
Nc1ncc(-c2ccccc2Cl)nc1C(=O)Nc1ccccc1	< 5.10	6.15	5.42	–
Cc1ccccc1-c1cnc(N)c(C(=O)Nc2ccccc2)n1	< 5.10	5.85	5.85	–
N#Cc1cccc(-c2cnc(N)c(C(=O)Nc3ccccc3)n2)c1	< 5.10	6.40	5.66	–
CS(=O)(=O)c1cccc(-c2cnc(N)c(C(=O)Nc3ccccc3)n2)c1	5.18	6.47	6.13	–
Nc1ncc(-c2cccc(O)c2)nc1C(=O)Nc1ccccc1	< 5.10	6.27	5.66	–
COc1cccc(-c2cnc(N)c(C(=O)Nc3ccccc3)n2)c1	< 5.10	5.66	5.38	–
Nc1ncc(-c2cccc(Cl)c2)nc1C(=O)Nc1ccccc1	< 5.10	5.80	< 5.10	–
Cc1cccc(-c2cnc(N)c(C(=O)Nc3ccccc3)n2)c1	< 5.10	6.25	< 5.10	–
N#Cc1ccc(-c2cnc(N)c(C(=O)Nc3ccccc3)n2)cc1	< 5.10	6.74	< 5.10	–
CS(=O)(=O)c1ccc(-c2cnc(N)c(C(=O)Nc3ccccc3)n2)cc1	< 5.10	7.59	5.36	–
Nc1ncc(-c2ccc(O)cc2)nc1C(=O)Nc1ccccc1	5.24	6.49	5.74	–
COc1ccc(-c2cnc(N)c(C(=O)Nc3ccccc3)n2)cc1	< 5.10	5.82	5.18	–
Nc1ncc(-c2ccc(Cl)cc2)nc1C(=O)Nc1ccccc1	< 5.10	5.62	< 5.10	–

Structure (SMILES)	pIC50 [1]	pIC50 [2]	pIC50 [3]	also measured
Cc1ccc(-c2cnc(N)c(C(=O)Nc3ccccc3)n2)cc1	< 5.10	5.77	< 5.10	–
NC(=O)c1ccc(-c2cnc(N)c(C(=O)Nc3ccccc3)n2)cc1	5.54	6.96	5.92	–
CNC(=O)c1ccc(-c2cnc(N)c(C(=O)Nc3ccccc3)n2)cc1	5.59	6.74	5.15	–
Nc1ncc(-c2ccc(C(=O)N3CCC3)cc2)nc1C(=O)Nc1ccccc1	< 5.10	7.00	< 5.10	pIC50 [4]: 6.00
CN(C)C(=O)c1ccc(-c2cnc(N)c(C(=O)Nc3ccccc3)n2)cc1	< 5.10	7.27	< 5.10	pIC50 [4]: 5.70
Nc1ncc(-c2ccc(C(=O)N3CCCC3)cc2)nc1C(=O)Nc1ccccc1	< 5.10	7.27	5.55	pIC50 [4]: 5.85
Nc1ncc(-c2ccc(C(=O)N3CCCCC3)cc2)nc1C(=O)Nc1ccccc1	< 5.10	7.59	< 5.10	pIC50 [4]: 5.19
CN(C)C(=O)c1ccc(-c2cnc(N)c(C(=O)Nc3ccccc3)n2)cc1Cl	< 5.10	7.32	< 5.10	pIC50 [4]: 4.92
C[S+]([O-])c1ccc(-c2cnc(N)c(C(=O)Nc3ccccc3)n2)cc1 (stereo not given)	< 5.10	7.25	5.17	pIC50 [4]: 5.27
CCS(=O)(=O)c1ccc(-c2cnc(N)c(C(=O)Nc3ccccc3)n2)cc1	< 5.10	7.92	5.24	pIC50 [4]: 5.82
CC(C)S(=O)(=O)c1ccc(-c2cnc(N)c(C(=O)Nc3ccccc3)n2)cc1	< 5.10	8.10	5.25	pIC50 [4]: 6.00
CCCS(=O)(=O)c1ccc(-c2cnc(N)c(C(=O)Nc3ccccc3)n2)cc1	5.27	7.85	< 5.10	pIC50 [4]: 5.70
CCC(C)S(=O)(=O)c1ccc(-c2cnc(N)c(C(=O)Nc3ccccc3)n2)cc1 (stereo not given)	5.18	8.00	< 5.10	pIC50 [4]: 5.80
CC(C)(C)S(=O)(=O)c1ccc(-c2cnc(N)c(C(=O)Nc3ccccc3)n2)cc1	< 5.10	8.22	< 5.10	pIC50 [4]: 6.00
CC(CN(C)C)S(=O)(=O)c1ccc(-c2cnc(N)c(C(=O)Nc3ccccc3)n2)cc1 (stereo not given)	< 5.10	7.92	< 5.10	Papp B→A [5]: 23 ×10⁻⁶ cm/s; Papp A→B [6]: 17 ×10⁻⁶ cm/s; Activity (HFL1 [7]): Non-toxic; fold change (FC) (HFL1 [8]): 1.1; pIC50 [4]: 6.38; pKi [9]: 8.22; fold change (FC) (HCT-116 [10]): 7; pIC50 (HCT-116 [11]): 5.96
CC(CCO)S(=O)(=O)c1ccc(-c2cnc(N)c(C(=O)Nc3ccccc3)n2)cc1 (stereo not given)	< 5.10	8.10	5.49	pIC50 [4]: 6.42
Nc1ncc(-c2ccc(S(=O)(=O)[C@@H]3CCOC3)cc2)nc1C(=O)Nc1ccccc1	5.30	8.00	5.36	pIC50 [4]: 6.34
CS(=O)(=O)c1ccc(-c2cnc(N)c(C(=O)NC3CCCCC3)n2)cc1	< 5.10	5.45	< 5.10	–
CS(=O)(=O)c1ccc(-c2cnc(N)c(-c3nc4ccccc4[nH]3)n2)cc1	6.42	7.52	5.68	–
CS(=O)(=O)c1ccc(-c2cnc(N)c(-c3nc4ccccc4o3)n2)cc1	6.08	7.44	5.85	–
CS(=O)(=O)c1ccc(-c2cnc(N)c(-c3nc4ccccc4s3)n2)cc1	6.14	7.66	5.54	–
CS(=O)(=O)c1ccc(-c2cnc(N)c(-c3cc4ccccc4[nH]3)n2)cc1	6.92	7.64	5.62	–
Cn1c(=O)c2c(ncn2C)n(C)c1=O [CAFFEINE]	3.70	2.96	2.00	pIC50 [12]: 3.40
O=c1cc(-c2cccc3c2Sc2ccccc2S3)oc(N2CCOCC2)c1 [KU-55933]	–	< 4.00	–	pIC50 [12]: 5.03
COc1cc2c(c(OC)c1OC)-c1c(cc3c(c1OC)OCO3)CC(C)C(C)C2 (stereo not given) [SCHISANDRIN B]	2.76	5.14	–	–
